Measured values from different studies.
Protocols differ between the studies behind these lines.
Organism: Plasmodium falciparum
Effect on: parasite growth

| Structure (SMILES) | test | test system | conditions | IC50 |
| --- | --- | --- | --- | --- |
| CCN(CC)CCCC(C)Nc1ccnc2cc(Cl)ccc12 (stereo not drawn) | – | K1 | drug-resistant strain, blood stage | 280 nM |
| OC(c1cc(C(F)(F)F)nc2c(C(F)(F)F)cccc12)C1CCCCN1 (stereo not drawn) | – | – | blood stage | 37.2 nM |
| CCN(CC)CCCC(C)Nc1ccnc2cc(Cl)ccc12 (stereo not drawn) | ELISA | DD2 | drug-resistant strain, blood stage | 262 nM |
| CCc1ccc(C2=NC(=Cc3ccc(CCCCCCCCCC(C)O)[nH]3)C(OC)=C2)[nH]1 (stereo not drawn) | – | DD2 | drug-resistant strain, blood stage | 15 nM |
| Clc1ccc2c(c1)nc(NCCNCc1ccccc1)n2Cc1ccccc1 | – | K1 | drug-resistant strain, blood stage | 212 nM |
| COC1=CC(c2ccc[nH]2)=NC1=Cc1ccc(CCCCCCCCCCCCO)[nH]1 | – | DD2 | drug-resistant strain, blood stage | 23 nM |
| Clc1ccc2c(nc(N3CCNCC3)n2Cc2ccccc2)c1Cl | – | K1 | drug-resistant strain, blood stage | 32 nM |
| CCCCCCCCCCOc1cc2c(O)c(C(=O)OCC)cnc2cc1OCC | SYBR Green | W2 | blood stage | < 5.7 nM |
| CCN(CC)CCCC(C)Nc1ccnc2cc(Cl)ccc12 (stereo not drawn) | – | W2 | drug-resistant strain, blood stage | 0.15 µg/mL |
| CCN(CC)CCCC(C)Nc1ccnc2cc(Cl)ccc12 (stereo not drawn) | – | – | blood stage | 10.9 nM |
| CCN(CC)CCCC(C)Nc1ccnc2cc(Cl)ccc12 (stereo not drawn) | – | W2 | 72 h, drug-resistant strain | 360 nM |
| COC1=CC(c2cccn2C)=NC1=Cc1ccc(CCCCCCCCCC(C)O)[nH]1 (stereo not drawn) | – | DD2 | drug-resistant strain, blood stage | > 2500 nM |
| Brc1ccc2c(c1)nc(C1CCNCC1)n2Cc1ccccc1 | – | K1 | drug-resistant strain, blood stage | 61 nM |
| CCN(CC)CCCC(C)Nc1ccnc2cc(Cl)ccc12 (stereo not drawn) | – | D6 | blood stage | 0.014 µg/mL |
| COC1=CC(c2ccco2)=NC1=Cc1ccc(CCCCCCCCCC(C)O)[nH]1 (stereo not drawn) | – | 7G8 | drug-resistant strain, blood stage | > 2500 nM |
| CCN(CC)CCCC(C)Nc1ccnc2cc(Cl)ccc12 (stereo not drawn) | – | DD2 | drug-resistant strain | 102 nM |
| CCN(CC)CCCC(C)Nc1ccnc2cc(Cl)ccc12 (stereo not drawn) | SYBR Green | W2 | drug-resistant strain, blood stage | 383 nM |
| CC1=C(C)C(c2ccc[nH]2)=NC1=Cc1ccc(CCCCCCCCCC(C)O)[nH]1 (stereo not drawn) | – | 7G8 | drug-resistant strain, blood stage | 627 nM |
